Test results: ChEMBL document CHEMBL1151458, “Comparative analysis of the bactericidal activities of amphibian peptide analogues against multidrug-resistant nosocomial bacterial strains” (2008)
Activity calls are given as the source filed them. The rule behind the calls is not given here.

Experiments:
Acinetobacter baumannii [1] = test: Bactericidal activity against Acinetobacter baumannii isolate 3 with AMP-AMC-CFZ-CIP-IPM-SXT-TET-TOB resistance phenotype assessed as concentration required for >= 3 log10 CFU/ml reduction in viable bacteria in 20% heat-inactivated human serum after 1.5 hrs by liquid microdilution assay; type: functional
In short: (§1)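 The buffer microdilution kill assay (1 × 10^7 CFU/ml mid-log cells, 10 μl in 100 μl, 37°C, 1.5 h, CFU on tryptone soy agar after 24 h) with serum added to 20% or 40% final. Serum was pooled from five healthy donors, clotted at room temperature, spun at 300 × g and heat-inactivated at 56°C for 30 min.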

Staphylococcus aureus [2] = test: Bactericidal activity against Staphylococcus aureus isolate 2 with AMC-AMP-CIP-ERY-GEN-LVX-OXA-RIF-TET resistance phenotype assessed as concentration required for >= 3 log10 CFU/ml reduction in viable bacteria in sodium phosphate buffer at pH 7.4 after 1.5 hrs by liquid microdilution assay; type: functional
In short: (§2)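 Clinical multidrug-resistant isolates grown to mid-log in tryptone soy broth and stored frozen. Exponential cells resuspended in 10 mM sodium phosphate buffer, pH 7.4, at 1 × 10^7 CFU/ml; 10 μl incubated with graded peptide concentrations in 100 μl at 37°C for 1.5 h. Plated on tryptone soy agar, CFU read after 24 h at 37°C. Peptide stocks in 20% ethanol.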

Pseudomonas aeruginosa [3] = test: Antimicrobial activity against Pseudomonas aeruginosa isolate 1 with AMP-CFZ-CIP-CTX-CXM-GEN-LVX-SXT-TET resistance phenotype at bactericidal concentration after 30 mins by time kill assay; type: functional, organism-based
In short: (§3)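 Time-kill in 10 mM sodium phosphate buffer, pH 7.4: 1 × 10^7 CFU/ml mid-log clinical isolate (10 μl) exposed at 37°C to peptide at the 1.5-h bactericidal concentration or twofold that, in 100 μl. Samples taken from 2 min onward, plated on tryptone soy agar, CFU counted after 24 h at 37°C. Killing taken as ≥3 log10 CFU/ml drop.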

Acinetobacter baumannii [4] = test: Bactericidal activity against Acinetobacter baumannii isolate 1 with AMP-AMC-CFZ-CIP-IPM-LVX-PIP-SXT-TET resistance phenotype assessed as concentration required for >= 3 log10 CFU/ml reduction in viable bacteria in sodium phosphate buffer at pH 7.4 after 1.5 hrs by liquid microdilution assay; type: functional; in short: as §2
[5] = system: Stenotrophomonas maltophilia; test: Bactericidal activity against Stenotrophomonas maltophilia isolate 2 with AMK-CIP-CTX-IPM-MEM-SAM-TZP resistance phenotype assessed as concentration required for >= 3 log10 CFU/ml reduction in viable bacteria in sodium phosphate buffer at pH 7.4 after 1.5 hrs by liquid microdilution assay; type: functional; in short: as §2
Pseudomonas aeruginosa [6] = test: Bactericidal activity against Pseudomonas aeruginosa isolate 1 with AMP-CFZ-CIP-CTX-CXM-GEN-LVX-SXT-TET resistance phenotype assessed as concentration required for >= 3 log10 CFU/ml reduction in viable bacteria in sodium phosphate buffer at pH 7.4 after 1.5 hrs by liquid microdilution assay; type: functional; in short: as §2
Pseudomonas aeruginosa [7] = test: Bactericidal activity against Pseudomonas aeruginosa isolate 1 with AMP-CFZ-CIP-CTX-CXM-GEN-LVX-SXT-TET resistance phenotype assessed as concentration required for >= 3 log10 CFU/ml reduction in viable bacteria in 20% heat-inactivated human serum after 1.5 hrs by liquid microdilution assay; type: functional; in short: as §1
Enterococcus faecium [8] = test: Antimicrobial activity against Enterococcus faecium isolate 3 with AMP-CIP-CTX-ERY-GEN-LVX-SXT-TEC-VAN resistance phenotype assessed as time to kill at bactericidal concentration; type: functional; in short: as §3
[9] = system: Stenotrophomonas maltophilia; test: Bactericidal activity against Stenotrophomonas maltophilia isolate 2 with AMK-CIP-CTX-IPM-MEM-SAM-TZP resistance phenotype assessed as concentration required for >= 3 log10 CFU/ml reduction in viable bacteria in 20% heat-inactivated human serum after 1.5 hrs by liquid microdilution assay; type: functional; in short: as §1
Staphylococcus aureus [10] = test: Antimicrobial activity against Staphylococcus aureus isolate 1 with AMC-AMP-CIP-ERY-GEN-OXA-RIF resistance phenotype at twofold the bactericidal concentration within 30 mins; type: functional, organism-based; in short: as §3
Acinetobacter baumannii [11] = test: Antimicrobial activity against Acinetobacter baumannii isolate 3 with AMP-AMC-CFZ-CIP-IPM-SXT-TET-TOB resistance phenotype assessed as time to kill at bactericidal concentration; type: functional; in short: as §3
Enterococcus faecium [12] = test: (§4) Bactericidal activity against Enterococcus faecium isolate 3 with AMP-CIP-CTX-ERY-GEN-LVX-SXT-TEC-VAN resistance phenotype assessed as concentration required for >= 3 log10 CFU/ml reduction in viable bacteria in sodium phosphate buffer at pH 7.4 after 1.5 hrs by liquid microdilution assay; type: functional; in short: as §2
Enterococcus faecium [13] = test: as §4, with “isolate 6” for “isolate 3”, “with AMP-AMC-CLI-CRO-CTX-CIP-ERY-GEN-KAN-LVX-SXT-VAN” for “with AMP-CIP-CTX-ERY-GEN-LVX-SXT-TEC-VAN”; type: functional; in short: as §2
Pseudomonas aeruginosa [14] = test: Antimicrobial activity against Pseudomonas aeruginosa isolate 1 with AMP-CFZ-CIP-CTX-CXM-GEN-LVX-SXT-TET resistance phenotype at twofold bactericidal concentration after 10 to 30 mins by time kill assay; type: functional, organism-based; in short: as §3
Enterococcus faecium [15] = test: Bactericidal activity against Enterococcus faecium isolate 5 with AMP-AMC-CIP-CLI-ERY-GEN-KAN-LVX-SXT-TEC-VAN resistance phenotype assessed as concentration required for >= 3 log10 CFU/ml reduction in viable bacteria in sodium phosphate buffer at pH 7.4 after 1.5 hrs by liquid microdilution assay; type: functional; in short: as §2
Acinetobacter baumannii [16] = test: Bactericidal activity against Acinetobacter baumannii isolate 2 with AMP-CFZ-CIP-LVX-PIP-SXT resistance phenotype assessed as concentration required for >= 3 log10 CFU/ml reduction in viable bacteria in sodium phosphate buffer at pH 7.4 after 1.5 hrs by liquid microdilution assay; type: functional; in short: as §2
Enterococcus faecium [17] = test: Antimicrobial activity against Enterococcus faecium isolate 3 with AMP-CIP-CTX-ERY-GEN-LVX-SXT-TEC-VAN resistance phenotype assessed as time to kill at twofold the bactericidal concentration; type: functional, organism-based; in short: as §3
Staphylococcus aureus [18] = test: Bactericidal activity against Staphylococcus aureus isolate 1 with AMC-AMP-CIP-ERY-GEN-OXA-RIF resistance phenotype assessed as concentration required for >= 3 log10 CFU/ml reduction in viable bacteria in 20% heat-inactivated human serum after 1.5 hrs by liquid microdilution assay; type: functional; in short: as §1
[19] = system: Stenotrophomonas maltophilia; test: Bactericidal activity against Stenotrophomonas maltophilia isolate 1 with AMK-CIP-CTX-IPM-MEM-SAM-TZP resistance phenotype assessed as concentration required for >= 3 log10 CFU/ml reduction in viable bacteria in sodium phosphate buffer at pH 7.4 after 1.5 hrs by liquid microdilution assay; type: functional; in short: as §2
[20] = system: Stenotrophomonas maltophilia; test: Antimicrobial activity against Stenotrophomonas maltophilia isolate 2 with AMK-CIP-CTX-IPM-MEM-SAM-TZP resistance phenotype assessed as assessed as time to kill at twofold bactericidal concentration; type: functional; in short: as §3
Staphylococcus aureus [21] = test: Bactericidal activity against Staphylococcus aureus isolate 1 with AMC-AMP-CIP-ERY-GEN-OXA-RIF resistance phenotype assessed as concentration required for >= 3 log10 CFU/ml reduction in viable bacteria in sodium phosphate buffer at pH 7.4 after 1.5 hrs by liquid microdilution assay; type: functional; in short: as §2
[22] = system: Stenotrophomonas maltophilia; test: Bactericidal activity against Stenotrophomonas maltophilia isolate 4 with AMK-CAZ-CIP-FEP-IPM-SAM-TZP resistance phenotype assessed as concentration required for >= 3 log10 CFU/ml reduction in viable bacteria in sodium phosphate buffer at pH 7.4 after 1.5 hrs by liquid microdilution assay; type: functional; in short: as §2
Staphylococcus aureus [23] = test: Bactericidal activity against Staphylococcus aureus isolate 3 with AMC-AMP-CIP-ERY-GEN-LVX-OXA resistance phenotype assessed as concentration required for >= 3 log10 CFU/ml reduction in viable bacteria in sodium phosphate buffer at pH 7.4 after 1.5 hrs by liquid microdilution assay; type: functional; in short: as §2
Pseudomonas aeruginosa [24] = test: Bactericidal activity against Pseudomonas aeruginosa isolate 3 with AMP-CFZ-CTX-CIP-GEN-IPM-LVX-SXT-TET-TOB resistance phenotype assessed as concentration required for >= 3 log10 CFU/ml reduction in viable bacteria in sodium phosphate buffer at pH 7.4 after 1.5 hrs by liquid microdilution assay; type: functional; in short: as §2
Enterococcus faecium [25] = test: Bactericidal activity against Enterococcus faecium isolate 3 with AMP-CIP-CTX-ERY-GEN-LVX-SXT-TEC-VAN resistance phenotype assessed as concentration required for >= 3 log10 CFU/ml reduction in viable bacteria in 20% heat-inactivated human serum after 1.5 hrs by liquid microdilution assay; type: functional; in short: as §1
Acinetobacter baumannii [26] = test: Bactericidal activity against Acinetobacter baumannii isolate 3 with AMP-AMC-CFZ-CIP-IPM-SXT-TET-TOB resistance phenotype assessed as concentration required for >= 3 log10 CFU/ml reduction in viable bacteria in sodium phosphate buffer at pH 7.4 after 1.5 hrs by liquid microdilution assay; type: functional; in short: as §2
Pseudomonas aeruginosa [27] = test: Bactericidal activity against Pseudomonas aeruginosa isolate 2 with AMP-CFZ-CIP-CTX-CXM-GEN-LVX-IPM-MEM-SXT-TET resistance phenotype assessed as concentration required for >= 3 log10 CFU/ml reduction in viable bacteria in sodium phosphate buffer at pH 7.4 after 1.5 hrs by liquid microdilution assay; type: functional; in short: as §2

| Substance | Activity (Acinetobacter baumannii [1]) | Activity (Staphylococcus aureus [2]) | Activity (Pseudomonas aeruginosa [3]) | Activity (Acinetobacter baumannii [4]) | Activity [5] | Activity (Pseudomonas aeruginosa [6]) | Activity (Pseudomonas aeruginosa [7]) | Time (Enterococcus faecium [8]) | Activity [9] | Activity (Staphylococcus aureus [10]) | Time (Acinetobacter baumannii [11]) | Activity (Enterococcus faecium [12]) | Activity (Enterococcus faecium [13]) | Activity (Pseudomonas aeruginosa [14]) | Activity (Enterococcus faecium [15]) | Activity (Acinetobacter baumannii [16]) | Activity (Enterococcus faecium [17]) | Activity (Staphylococcus aureus [18]) | Activity [19] | Time [20] | also measured |
| --- | --- | --- | --- | --- | --- | --- | --- | --- | --- | --- | --- | --- | --- | --- | --- | --- | --- | --- | --- | --- | --- |
| H-FFPVIGRILNGIL-NH2 [TEMPORIN G] | >193 µM | 12 µM | inactive | 12 µM | 3 µM | 48 µM | >194 µM | 5 min | >192 µM | Active | >=30 min | 6 µM | 6 µM | Active | 6 µM | 6 µM | inactive | 96 µM | 12 µM | 2 min | Activity (Staphylococcus aureus [21]): 24 µM; Activity [22]: >96 µM; Activity (Staphylococcus aureus [23]): 12 µM; Activity (Pseudomonas aeruginosa [24]): 48 µM; Activity (Enterococcus faecium [25]): 48 µM; Activity (Acinetobacter baumannii [26]): 6 µM; Activity (Pseudomonas aeruginosa [27]): 48 µM |
| H-FLPLIGRVLSGIL-NH2 [TEMPORIN A] | >193 µM | 12 µM | inactive | 24 µM | 12 µM | 48 µM | >194 µM | 5 min | >192 µM | inactive | >=30 min | 12 µM | 12 µM | Active | 12 µM | 12 µM | inactive | 48 µM | 48 µM | 2 min | Activity (Staphylococcus aureus [21]): 12 µM; Activity [22]: 96 µM; Activity (Staphylococcus aureus [23]): 12 µM; Activity (Pseudomonas aeruginosa [24]): 96 µM; Activity (Enterococcus faecium [25]): 48 µM; Activity (Acinetobacter baumannii [26]): 12 µM; Activity (Pseudomonas aeruginosa [27]): 48 µM |
| H-IIGPVLGLVGSALGGLLKKI-NH2 [BOMBININ H2] | 128 µM | 16 µM | inactive | 8 µM | 4 µM | 16 µM | 128 µM | 5 min | 128 µM | inactive | 2 min | 4 µM | 4 µM | Active | 8 µM | 4 µM | inactive | 64 µM | 4 µM | 2 min | Activity (Staphylococcus aureus [21]): 16 µM; Activity [22]: 16 µM; Activity (Staphylococcus aureus [23]): 8 µM; Activity (Pseudomonas aeruginosa [24]): 8 µM; Activity (Enterococcus faecium [25]): 64 µM; Activity (Acinetobacter baumannii [26]): 8 µM; Activity (Pseudomonas aeruginosa [27]): 16 µM |
| H-LLPIVGNLLKSLL-NH2 | 192 µM | 48 µM | inactive | 24 µM | 3 µM | 48 µM | 192 µM | 5 min | 192 µM | Active | >=30 min | 12 µM | 12 µM | Active | 12 µM | 6 µM | inactive | 96 µM | 24 µM | 2 min | Activity (Staphylococcus aureus [21]): 48 µM; Activity [22]: 48 µM; Activity (Staphylococcus aureus [23]): 12 µM; Activity (Pseudomonas aeruginosa [24]): 48 µM; Activity (Enterococcus faecium [25]): 48 µM; Activity (Acinetobacter baumannii [26]): 6 µM; Activity (Pseudomonas aeruginosa [27]): 48 µM |
